Square brackets hold non-standard residues; d marks the D form. Peptide text beside a SMILES is read from it. * marks the point of attachment. X1 = CCCCCCCCCCCCCCCC(=O)OC[C@H](COP(=O)(O)OCCNC(=O)CCCc1ccc(N2C(=O)CC(*)C2=O)cc1)OC(=O)CCCCCCCCCCCCCCC; pS = N[C@@H](COP(=O)(O)O)C(=O)O
Experiments:
AP2 [1] = molecular target: T1, AP2 (UniProt P18484+P62743+P63010+P84092); test: Equilibrium tensiometry binding analysis
AP2 [2] = molecular target: T1, AP2; test: SNR low-resolution slab model of membrane-bound AP2 on Langmuir monolayers; format: binding; details: AP2 10 nM
Procedure, shortened: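 Langmuir-trough monolayers held at 25 ± 1 mN/m were measured on the FIGARO reflectometer, then AP2 was injected beneath them to a final bulk concentration of 10 nM. Settings were two incidence angles (0.6°, 3.7°), 7% wavelength resolution and Qz 0.007–0.25 Å−1, with 100% D2O and 8.1% D2O contrasts. The bound protein was fitted as a slab of constant SLD. Fit errors were ±1σ, checked against triplicate measurements.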

AP2 [3] = molecular target: T1, AP2; test: High-resolution SNR rigid-body modeling of membrane-bound AP2; format: binding
Procedure, shortened: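 Measured on the FIGARO time-of-flight reflectometer at 0.6° and 3.7°, 7% dλ/λ, Qz 0.007–0.25 Å−1, in 100% and 8.1% D2O contrasts. Trough monolayers at 25 ± 1 mN/m were measured before and after AP2 injection into the subphase (final 10 nM). SLD profiles were calculated from energy-minimised open, open+ and closed AP2 models (PDB […], 6qh6, 2vgl) to fit orientation and position. Fractional coverage is given as mean ± SD, n = 256.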

AP2 [4] = molecular target: T1, AP2; test: Fluid-phase tapping-mode AFM of transferred monolayers; details: CD4-presenting monolayers
Procedure, shortened: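 Monolayers were transferred from a Langmuir trough onto glass coverslips by Langmuir–Schaeffer and imaged by fluid-phase tapping-mode AFM. Scans were 5 μm at 256×256 pixels and 1 Hz. A droplet of HKM buffer containing recombinant AP2 was spread and imaged before evaporation. Thickness profiles (n = 10) were Gaussian-fitted to give mean ± SD.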

[5] = SNR of Langmuir lipid monolayers before AP2; format: physicochemical; details: Π0 = 25 ± 0.5 mN/m
[6] = Surface pressure - area isotherms of PM model membranes; format: physicochemical; details: T = 21 ± 0.5 °C
[7] = molecular target: CD4 lipo-peptide (di-leucine peptide derived from the phosphorylated cytoplasmic tail of CD4, lipid-conjugated); test: specular neutron reflectometry
[8] = molecular target: TGN38 lipo-peptide (Yxxφ-containing peptide derived from the cytoplasmic tail of TGN38, lipid-conjugated); test: specular neutron reflectometry
[9] = molecular target: CD4 lipo-peptide (di-leucine peptide derived from the phosphorylated cytoplasmic tail of CD4, lipid-conjugated); test: Langmuir trough surface-pressure tensiometry
[10] = molecular target: TGN38 lipo-peptide (Yxxφ-containing peptide derived from the cytoplasmic tail of TGN38, lipid-conjugated); test: Langmuir trough surface-pressure tensiometry

T1 sequence (P63010 1-591): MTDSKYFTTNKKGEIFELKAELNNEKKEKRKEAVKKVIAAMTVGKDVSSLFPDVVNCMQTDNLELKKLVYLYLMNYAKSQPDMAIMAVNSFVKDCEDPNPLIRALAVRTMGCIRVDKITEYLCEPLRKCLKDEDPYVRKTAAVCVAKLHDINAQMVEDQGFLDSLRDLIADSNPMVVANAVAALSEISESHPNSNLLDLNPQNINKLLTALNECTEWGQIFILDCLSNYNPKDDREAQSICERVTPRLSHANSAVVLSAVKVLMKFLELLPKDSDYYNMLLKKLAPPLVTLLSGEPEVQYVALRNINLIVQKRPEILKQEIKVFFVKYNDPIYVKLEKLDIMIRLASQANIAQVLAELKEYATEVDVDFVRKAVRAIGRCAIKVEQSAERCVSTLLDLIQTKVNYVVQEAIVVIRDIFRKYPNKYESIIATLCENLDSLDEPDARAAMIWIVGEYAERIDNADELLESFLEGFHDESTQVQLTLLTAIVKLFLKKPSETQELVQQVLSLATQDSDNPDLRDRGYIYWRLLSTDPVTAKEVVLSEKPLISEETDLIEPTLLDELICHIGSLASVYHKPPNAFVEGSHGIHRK
T1 sequence (P84092 whole entry): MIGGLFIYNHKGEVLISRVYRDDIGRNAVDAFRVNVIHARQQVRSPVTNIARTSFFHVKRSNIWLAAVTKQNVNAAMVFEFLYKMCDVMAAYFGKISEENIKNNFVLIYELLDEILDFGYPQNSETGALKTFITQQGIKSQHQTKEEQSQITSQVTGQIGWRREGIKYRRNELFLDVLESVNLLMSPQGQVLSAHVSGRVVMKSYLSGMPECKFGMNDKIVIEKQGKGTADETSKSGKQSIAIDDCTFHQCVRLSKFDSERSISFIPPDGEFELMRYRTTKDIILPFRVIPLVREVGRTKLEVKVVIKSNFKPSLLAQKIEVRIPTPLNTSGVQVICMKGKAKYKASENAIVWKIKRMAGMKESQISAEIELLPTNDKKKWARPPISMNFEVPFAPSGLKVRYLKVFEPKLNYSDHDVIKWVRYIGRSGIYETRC
T1 sequence (P18484 1-621): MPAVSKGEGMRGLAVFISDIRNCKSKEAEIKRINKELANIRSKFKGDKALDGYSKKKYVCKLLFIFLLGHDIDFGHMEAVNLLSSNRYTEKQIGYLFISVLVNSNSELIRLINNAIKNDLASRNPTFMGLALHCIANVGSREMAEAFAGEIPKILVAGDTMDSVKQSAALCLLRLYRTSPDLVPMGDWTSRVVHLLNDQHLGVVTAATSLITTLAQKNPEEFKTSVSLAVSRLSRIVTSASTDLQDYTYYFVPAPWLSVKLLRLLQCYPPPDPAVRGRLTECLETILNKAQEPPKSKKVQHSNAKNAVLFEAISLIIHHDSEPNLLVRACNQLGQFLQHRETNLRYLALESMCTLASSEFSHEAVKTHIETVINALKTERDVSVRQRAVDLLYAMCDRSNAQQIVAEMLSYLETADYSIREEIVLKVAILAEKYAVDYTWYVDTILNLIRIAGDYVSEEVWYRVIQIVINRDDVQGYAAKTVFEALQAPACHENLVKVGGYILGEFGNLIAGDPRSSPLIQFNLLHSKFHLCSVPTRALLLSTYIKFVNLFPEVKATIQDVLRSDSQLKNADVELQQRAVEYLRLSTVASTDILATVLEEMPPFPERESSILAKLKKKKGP
T1 sequence (P62743 whole entry): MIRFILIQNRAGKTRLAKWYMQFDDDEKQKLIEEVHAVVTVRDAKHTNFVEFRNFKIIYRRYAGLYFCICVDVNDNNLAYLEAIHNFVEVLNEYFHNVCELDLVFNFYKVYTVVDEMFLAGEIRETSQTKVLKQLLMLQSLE
Chain of AP2 (recombinant adaptor protein complex 2, hetero-tetramer) (P18484 whole entry): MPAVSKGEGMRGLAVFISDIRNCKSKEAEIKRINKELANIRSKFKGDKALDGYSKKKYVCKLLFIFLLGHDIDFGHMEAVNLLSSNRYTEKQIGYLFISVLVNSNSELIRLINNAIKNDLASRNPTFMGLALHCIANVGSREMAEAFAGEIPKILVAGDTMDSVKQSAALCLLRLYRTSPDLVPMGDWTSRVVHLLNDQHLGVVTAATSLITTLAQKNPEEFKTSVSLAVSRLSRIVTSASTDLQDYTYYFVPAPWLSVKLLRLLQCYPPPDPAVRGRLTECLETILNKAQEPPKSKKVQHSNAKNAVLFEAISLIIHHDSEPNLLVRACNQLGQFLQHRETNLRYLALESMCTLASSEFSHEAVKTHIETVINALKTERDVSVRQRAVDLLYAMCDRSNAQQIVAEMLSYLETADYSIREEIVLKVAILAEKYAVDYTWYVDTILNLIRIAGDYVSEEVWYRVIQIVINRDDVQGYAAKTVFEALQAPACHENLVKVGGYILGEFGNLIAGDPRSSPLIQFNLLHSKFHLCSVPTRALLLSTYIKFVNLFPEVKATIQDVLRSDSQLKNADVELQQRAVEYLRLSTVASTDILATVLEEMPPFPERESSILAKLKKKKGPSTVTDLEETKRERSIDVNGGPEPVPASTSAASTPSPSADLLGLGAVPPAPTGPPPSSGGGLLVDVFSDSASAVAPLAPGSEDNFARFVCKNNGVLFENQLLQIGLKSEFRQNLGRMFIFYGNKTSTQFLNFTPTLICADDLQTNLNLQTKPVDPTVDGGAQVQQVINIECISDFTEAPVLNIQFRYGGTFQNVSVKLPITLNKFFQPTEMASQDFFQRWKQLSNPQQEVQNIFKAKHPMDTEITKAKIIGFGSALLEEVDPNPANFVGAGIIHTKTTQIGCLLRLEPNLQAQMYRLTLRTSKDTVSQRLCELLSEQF
Chain of AP2 (recombinant adaptor protein complex 2, hetero-tetramer) (P63010 whole entry): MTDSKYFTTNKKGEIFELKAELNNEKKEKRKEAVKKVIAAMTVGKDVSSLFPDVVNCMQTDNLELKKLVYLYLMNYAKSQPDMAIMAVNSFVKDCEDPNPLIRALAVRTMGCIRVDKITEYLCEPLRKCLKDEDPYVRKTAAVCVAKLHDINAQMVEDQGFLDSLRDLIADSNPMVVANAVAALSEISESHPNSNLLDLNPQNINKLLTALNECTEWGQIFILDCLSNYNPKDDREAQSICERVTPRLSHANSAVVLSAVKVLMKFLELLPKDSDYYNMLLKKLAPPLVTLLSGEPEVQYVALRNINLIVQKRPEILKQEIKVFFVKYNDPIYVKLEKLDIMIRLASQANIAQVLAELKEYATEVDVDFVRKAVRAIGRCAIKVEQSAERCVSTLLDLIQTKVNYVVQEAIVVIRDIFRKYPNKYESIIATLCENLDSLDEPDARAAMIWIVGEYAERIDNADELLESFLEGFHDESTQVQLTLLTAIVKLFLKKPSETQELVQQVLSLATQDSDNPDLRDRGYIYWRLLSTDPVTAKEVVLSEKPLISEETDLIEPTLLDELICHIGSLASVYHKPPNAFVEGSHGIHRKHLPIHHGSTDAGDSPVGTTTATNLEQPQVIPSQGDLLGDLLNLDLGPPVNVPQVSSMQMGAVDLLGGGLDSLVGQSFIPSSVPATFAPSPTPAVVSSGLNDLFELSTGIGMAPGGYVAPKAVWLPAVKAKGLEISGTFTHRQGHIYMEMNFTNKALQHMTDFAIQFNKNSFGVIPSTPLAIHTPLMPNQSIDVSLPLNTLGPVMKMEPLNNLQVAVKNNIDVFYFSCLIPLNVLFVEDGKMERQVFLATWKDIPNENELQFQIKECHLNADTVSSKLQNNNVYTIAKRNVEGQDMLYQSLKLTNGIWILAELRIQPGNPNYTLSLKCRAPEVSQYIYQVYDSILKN
Chain of AP2 (recombinant adaptor protein complex 2, hetero-tetramer) (P84092 whole entry): as the sequence (P84092 whole entry) above
Chain of AP2 (recombinant adaptor protein complex 2, hetero-tetramer) (P62743 whole entry): as the sequence (P62743 whole entry) above

Row | Molecule | change in lateral pressure ΔΠ∞ on addition of cargo (AP2 [1]; AP2, Π0 = 25 mN/m, vs PtdIns(4,5)P2-only) | AP2 concentration above which biphasic binding behavior is observed (AP2 [1]; cargo-presenting monolayer vs PtdIns(4,5)P2-only) [nM] | total thickness of membrane-bound AP2 (AP2 [2]) [Å] | surface coverage of AP2 (AP2 [3]; open AP2 conformation) [%] | distance of AP2 center-of-mass to membrane head group (AP2 [3]; open AP2 conformation (2xa7)) [Å] | increment of bright spots' thickness after AP2 (AP2 [4]) | location of cargo peptides in monolayer [5] | effect on liquid expanded (LE) phase [6] | surface coverage of AP2 on the monolayer (with PtdIns(4,5)P2) [7] [%] | surface coverage of AP2 on the monolayer (with PtdIns(4,5)P2) [8] [%] | Kd [9] [nM] | apparent koff (combined cargo and PtdIns(4,5)P2 binding, monolayer) [9] [s⁻¹] | overall Kd (monolayer with cargo and PtdIns(4,5)P2, 35 mN/m) [9] [nM] | residence time (1/koff) on the monolayer with PtdIns(4,5)P2 [9] [s] | Kd from kinetics (monolayer with cargo and PtdIns(4,5)P2) [10] [nM] | overall Kd (monolayer with cargo and PtdIns(4,5)P2) [10] [nM] | overall Kd (monolayer with cargo and PtdIns(4,5)P2, 35 mN/m) [10] [nM] | residence time (1/koff) on the monolayer with PtdIns(4,5)P2 [10] [s]
1 | CCCCCCCCCCCCCCCC(=O)OC[C@H](COP(=O)(O)OCCNC(=O)CCCc1ccc(N2C(=O)CC(SC[C@H](N)C(=O)N[C@@H](Cc3c[nH]cn3)C(=O)N[C@@H](CCCNC(=N)N)C(=O)N[C@@H](CCCNC(=N)N)C(=O)N[C@@H](CCCNC(=N)N)C(=O)N[C@@H](CCC(N)=O)C(=O)N[C@@H](C)C(=O)N[C@@H](CCC(=O)O)C(=O)N[C@@H](CCCNC(=N)N)C(=O)N[C@@H](CCSC)C(=O)N[C@@H](COP(=O)(O)O)C(=O)N[C@@H](CCC(N)=O)C(=O)N[C@H](C(=O)N[C@@H](CCCCN)C(=O)N[C@@H](CCCNC(=N)N)C(=O)N[C@@H](CC(C)C)C(=O)N[C@@H](CC(C)C)C(=O)N[C@@H](CO)C(=O)N[C@@H](CCC(=O)O)C(=O)N[C@@H](CCCCN)C(=O)O)[C@@H](C)CC)C2=O)cc1)OC(=O)CCCCCCCCCCCCCCC (stereo partly drawn) [CD4] (H-C(X1)HRRRQAERM[pS]QIKRLLSEK-OH; N-terminus and C-terminus assumed) | further increases in lateral pressure | > 10 | 84 ± 6 | 24 | 10 ± 4 | A similar increment was also found | confined to the headgroups layer | did not alter the existence of the LE phase |  |  |  |  |  |  |  |  |  | 
2 | AP2 (recombinant adaptor protein complex 2, hetero-tetramer) (from UniProt P18484 1-938; P63010 1-937; P84092 1-435; P62743 1-142) |  |  |  |  |  |  |  |  | 24 | 51 | 75 | 0.00012 | 93 | 8330 | 12 | 15 | 64 | 5560
